From PubChem
ABHD4 inh – ABHD4 inhibitors, primary screen, biochemical, fluorescence polarization, mouse; hit rate 0.54% among 370,000; inhibition, % at 8.92 µM; purified mABHD4, FP-Rh probe fluorescence polarization;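 active = inhibition exceeding the mean over every tested compound plus 3 SD, cut at about 30% in these data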;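 note: 0% = plate median of compound wells and 100% = S159A mutant with DMSO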
Target sequence (Q8VD66 whole entry, looked up): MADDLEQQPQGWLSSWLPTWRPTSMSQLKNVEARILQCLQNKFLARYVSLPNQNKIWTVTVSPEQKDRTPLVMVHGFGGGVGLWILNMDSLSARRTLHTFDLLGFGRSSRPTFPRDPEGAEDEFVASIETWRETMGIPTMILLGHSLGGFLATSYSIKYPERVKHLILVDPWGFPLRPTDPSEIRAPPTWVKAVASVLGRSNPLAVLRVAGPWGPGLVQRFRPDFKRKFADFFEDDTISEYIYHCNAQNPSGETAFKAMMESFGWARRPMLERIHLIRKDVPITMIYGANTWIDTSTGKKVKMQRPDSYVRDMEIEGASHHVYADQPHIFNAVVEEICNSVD
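System: mouse ABHD4 enzyme, wild type / Medium: HEPES pH 7.0, NaCl, Pluronic buffer / Reagent: FP-Rh activity-based fluorescent probe / Control set: S159A mutant high control, sample median low control / Detection: fluorescence polarization with parallel and perpendicular emission, 525/598 nm / Schedule: 45 min + 60 min at 25 °C / Compound dosing: 8.92 µM, single dose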
PAFAH1B3 FP inh – PAFAH1B3 enzyme inhibitors, primary screen, biochemical, fluorescence polarization, human. Platelet-activating factor acetylhydrolase IB subunit alpha1 (Homo sapiens), Q15102. recombinant PAFAH1B3, FP-rhodamine probe. inhibition, % at 3.39 µM. hit rate 0.28% among 340,000;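 active = inhibition above the screen-wide average of all tested compounds plus 3 SD, cut at about 25% in these data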;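 note: 0% = enzyme with DMSO only and 100% = wells lacking PAFAH1B3 protein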
Target sequence (Q15102 whole entry, looked up): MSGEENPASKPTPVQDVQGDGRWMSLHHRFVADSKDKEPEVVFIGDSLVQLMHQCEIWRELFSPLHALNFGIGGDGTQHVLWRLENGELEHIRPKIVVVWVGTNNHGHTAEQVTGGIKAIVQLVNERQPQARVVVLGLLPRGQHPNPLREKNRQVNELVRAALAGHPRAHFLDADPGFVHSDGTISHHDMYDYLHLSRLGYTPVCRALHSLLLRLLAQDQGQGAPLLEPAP
HTRA1 inh – HTRA1 serine protease inhibitors, primary screen, biochemical, fluorescence polarization, HTS | Q92743 | hit rate 0.5% among 340,000 | recombinant HTRA1, FP-rhodamine activity-based probe | inhibition, % at 5.96 µM | AID 504803, 2011; in the data active = inhibition above about 36%;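 note: 0% = enzyme with DMSO and 100% = wells lacking enzyme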
pPAFAH inh – pPAFAH enzyme inhibitors, primary screen, biochemical, fluorescence polarization, human; hit rate 1.5% among 330,000; recombinant pPAFAH, FP-rhodamine probe fluorescence polarization; AID 463082, 2010; inhibition, % at 3.39 µM; Platelet-activating factor acetylhydrolase (Homo sapiens), Q13093;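 active = inhibition above the mean inhibition across the screen plus 3 SD, cut at about 25% in these data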;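 note: inhibitors block binding of the rhodamine activity-based probe so polarization drops; 0% = enzyme with DMSO and 100% = wells lacking pPAFAH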
PAFAH1B2 inh – PAFAH1B2 enzyme inhibitors, primary screen, biochemical, fluorescence polarization, human; Platelet-activating factor acetylhydrolase IB subunit alpha2 (Homo sapiens), P68402; recombinant PAFAH1B2, FP-rhodamine activity probe; inhibition, % at 3.39 µM; hit rate 1.2% among 340,000; AID 492953, 2010;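 active = inhibition above the mean of all tested compounds plus 3 SD, cut at about 24% in these data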;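 note: 0% = enzyme with DMSO and 100% = wells lacking PAFAH1B2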
PAFAH2 FP inh – PAFAH2 enzyme inhibitors, primary screen, biochemical, fluorescence polarization, human; hit rate 0.99% among 340,000; recombinant PAFAH2, FP-rhodamine activity probe; inhibition, % at 3.39 µM; Platelet-activating factor acetylhydrolase 2, cytoplasmic (Homo sapiens), Q99487; AID 492956, 2010;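 active = inhibition above the mean over all tested compounds plus 3 SD, cut at about 30% in these data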;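 note: inhibitors block probe labeling of enzyme so polarization drops; 0% = enzyme with DMSO and 100% = wells lacking PAFAH2 protein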
PAFAH2 confirm – PAFAH2 enzyme inhibitors, confirmation, biochemical, fluorescence polarization, human. shares compounds with PAFAH2 FP inh. recombinant PAFAH2, FP-rhodamine activity probe. inhibition, % at 3.39 µM. hit rate 65% among 2,300;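 active = mean inhibition over three repeats above a set limit taken from the earlier primary screen, cut at about 30% in these data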;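 note: inhibitor blocks binding of rhodamine activity probe so polarization falls; 0% = enzyme with DMSO and 100% = wells lacking PAFAH2 protein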
* hit, by the source's call; / = not tested or not shown. An excerpt weighted towards active compounds, which were near 2.8% of everything screened.

SMILES | ABHD4 inh | PAFAH1B3 FP inh | HTRA1 inh | pPAFAH inh | PAFAH1B2 inh | PAFAH2 FP inh | PAFAH2 confirm
O=C(COC(=O)/C=C/c1cccc(F)c1)NC1CCCCCC1 | 3 | 8 | -6 | 10 | 6 | 82* | 80*
O=C(C1=C(O)C(=O)N(CCc2ccccc2)C1c1cccnc1)c1ccco1 (stereo unspecified) | 2 | 4 | 1 | -6 | 8 | -5 | /
COC(=O)C1CN(CCO)CCS(=O)(=O)N1Cc1cn(Cc2ccc(C)cc2)nn1 (stereo unspecified) | -3 | / | / | / | / | / | /
O=C1CCCC2=C1C(c1ccccc1)C1C(=O)c3ccccc3C1=N2 (stereo unspecified) | 25 | 3 | 10 | 6 | 9 | 5 | /
CCCCNC(=O)COC(=O)c1ccc(N(C)C)cc1 | -3 | 8 | 0 | 17 | -1 | 76* | 76*
CCCCOCCCNC(=O)C[C@H]1C[C@@]2(C(=O)OC)C(=C[C@H](COCc3ccccc3)O[C@@H]2C)N(CCc2ccc(OC)c(OC)c2)C1=O | 3 | / | / | / | / | / | /
O=C(COC(=O)/C=C/c1ccco1)NCc1ccco1 | 2 | 17 | -3 | 4 | 11 | 37* | 20
Cc1ccc(C(=O)OCC(=O)NCCc2ccc(F)cc2)cc1S(=O)(=O)N1CCOCC1 | 0 | -5 | 5 | 15 | 6 | 47* | 37*
COc1ccc(CSc2nnc(SCC(=O)Nc3ccc(S(N)(=O)=O)cc3)s2)cc1 | -13 | / | / | / | / | / | /
O=[N+]([O-])c1ccc(N=Nc2ccc(O)c3ccccc23)cc1 | / | 9 | 28 | / | -5 | -9 | /
COC(=O)c1cccc(Cn2ccc3ccc(-c4ccc5ccn(C(=O)c6ccccc6)c5c4)cc32)c1 | -3 | / | / | / | / | / | /
Cc1cc(C(=O)OCC(=O)NC2CCCC(C)C2C)c(C)o1 (stereo unspecified) | -10 | 5 | -6 | 12 | 5 | 82* | 67*
CC(=O)C1(C(=O)NCc2ccccc2)CC(c2ccccn2)=NO1 (stereo unspecified) | -6 | / | / | / | / | / | /
O=C(COC(=O)c1ccc(Br)cc1)NCc1ccccc1 | -4 | 8 | 1 | 11 | 1 | 31* | 25
CC(C)COc1ccc(C(=O)OCC(=O)NCc2cccs2)cc1 | -4 | 9 | -7 | 13 | 4 | 41* | 37*
O=C(NC1CCCCC1)O[C@H]1CC[C@@]23CCCN2C(=O)CCC[C@H]3C1 | 8 | / | / | / | / | / | /
CC(=O)c1cccc(NC(=O)COC(=O)C2=COCCO2)c1 | 2 | 2 | 2 | 2 | 1 | 44* | 38*
Nc1ccc(C(=O)OCc2nc3c(ccc4ccccc43)[nH]2)cc1 | -5 | 11 | -32 | 17 | 4 | 80* | 82*
O=C1C(NC(=O)C(F)(F)Br)CCCCN1Cc1cccc(C(F)(F)F)c1 (stereo unspecified) | -6 | / | / | / | / | / | /
COc1cc2cccc(OC)c(=O)c2c(O)c1OC | 3 | 7 | 11 | -7 | 3 | 11 | /
CC(C)(C)C(=O)NCC12C=CC(O1)C1C(=O)N(c3ccccc3)C(=O)C12 (stereo unspecified) | 13 | 2 | 8 | 4 | 1 | 5 | /
CC1(C(=O)OCC(=O)Nc2ccccc2)CC1(Cl)Cl (stereo unspecified) | -7 | 2 | 6 | 4 | 1 | 56* | 51*
CN(C)c1cccc(C(=O)OCC(=O)NC2CCCC2)c1 | 5 | 7 | 11 | 23 | 5 | 77* | 78*
COC(=O)c1sccc1-c1ccc(/C=N/OC(=O)c2cccs2)o1 | -9 | 3 | 2 | -2 | 3 | 50* | 26
COc1cc(/C=C/C(=O)OCC(=O)NCCC2=CCCCC2)cc(OC)c1OC | -8 | -4 | 1 | 13 | 4 | 33* | 10
SMILES | ABHD4 inh | PAFAH1B3 FP inh | HTRA1 inh | pPAFAH inh | PAFAH1B2 inh | PAFAH2 FP inh | PAFAH2 confirm
O=C(COC(=O)C12CC3CC(CC(C3)C1)C2)Nc1ncc(Cl)cc1Cl | 8 | 4 | 5 | 21 | 14 | 43* | 26
COC(=O)[C@H](C(C)C)N1CCc2nnn(CC3CCCCC3)c2-c2cc(F)ccc2S1(=O)=O | -3 | / | / | / | / | / | /
CC(C)CN1C(=O)C[C@]2(C(=O)N(C)c3ccc(NS(=O)(=O)c4ccc(F)cc4)cc32)C1c1ccccc1 (stereo partly specified) | 1 | / | / | / | / | / | /
COc1cccc(/C=C2\SC(=S)N(C(Cc3ccccc3)C(=O)O)C2=O)c1 (stereo unspecified) | -7 | 0 | -37 | 3 | 5 | 33* | 16
CNC(=O)C1(c2ccccc2)CCCCC1 | 4 | / | 2 | / | / | / | /
COC(=O)[C@H](C(C)C)N(Cc1cn(CC2CCCCC2)nn1)S(=O)(=O)c1ccc(F)cc1Br | -2 | / | / | / | / | / | /
O=S1(=O)c2ccc(N3CC[C@@H](O)C3)cc2OCCCN1C1CC1 | 2 | / | / | / | / | / | /
N#CCC(=O)Nc1ccc(C(=O)OCC(=O)NC2CCCc3ccccc32)cc1 (stereo unspecified) | -41 | -3 | -44 | 2 | -6 | 43* | 38*
CCC(C)C(NC(=O)C1CCC(=O)N1C(=O)OCc1ccccc1)C(=O)NC(Cc1ccccc1)C(N)=O (stereo unspecified) | 0 | -1 | 6 | 2 | 7 | 78* | 64*
COC(=O)c1ccc(-c2ccc(/C=N/NC(=O)Cc3nnc(N)s3)o2)cc1 | 7 | 11 | 5 | 7 | 0 | 43* | 18
CSCc1c(C(=O)OCC(=O)NC2CCCCC2)oc2ccccc12 | -2 | 4 | -1 | 14 | 0 | 57* | 60*
O=C(COC(=O)c1cccnc1Cl)Nc1cccc(S(=O)(=O)N2CCCCC2)c1 | -6 | -4 | 32 | 1 | 8 | 27 | /
N=C1/C(=C/c2ccc(Br)o2)C(=O)N=C2SC(CC(=O)N3CCCC3)=NN12 | -21 | 0 | -14 | 5 | 9 | 31* | 12
C[C@H]1[C@@H](NC(=O)c2ccc(O)cc2)CC[C@@]23CCCN2C(=O)CCC[C@@H]13 | -1 | / | / | / | / | / | /
CCN(CC)S(=O)(=O)c1ccc(N2CCOCC2)c(NC(=O)c2ccc3ccccc3c2)c1 | 8 | 1 | -1 | 10 | 14 | -1 | /
OCCCNC(=S)Nc1ccc2nc(-c3ccccn3)c(-c3ccccn3)nc2c1 | 12 | -4 | -1 | 6 | 5 | -6 | /
